# Results: ChEMBL document CHEMBL5724801, “EUbOPEN Chemogenomics Library - Multiplex” (2024)
# “And” between values parts separate entries of the source, which are not always exact repeats. Identical values can stand only once.
# System: HEK-293T
# Assay: Multiplex assay against HEK293T
# Type: toxicity, cell-based
# Conditions: human, 12 h, 1 µM, compound concentration 1 uM
# In short: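 Tubulin, mitochondrial-mass and membrane-permeability phenotypes are per cents of healthy-nucleus cells. Cells were gated by CellPathfinder machine learning into Hoechst high-intensity objects or normal cells, normal cells into healthy, pyknosed or fragmented nuclei, and pyknosed cells into mitotic or apoptotic. Before that, live cells stained at seeding with Hoechst33342, BioTracker Green Microtubule Cytoskeleton Dye, MitoTracker Red and Annexin V Alexa Fluor 680 were imaged on a CQ1 microscope at 37°C and 5% CO2 after compound addition.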
Compound,Population Apoptotic (%),Population Fragmented Nuclei (%),Population Healthy Nuclei (%),Population Hoechst High Intensity Objects (%),Population Membrane Permeable-Phenotype (%),Population Mitochondria Different-Phenotype (%),Population Mitotic Cells (%),Population Normal (%),Population Pyknosed Nuclei (%),Population Tubulin-Different-Phenotype (%)
CC(C)(C)c1cc(NC(=O)Nc2ccc(-c3cn4c(n3)sc3cc(OCCN5CCOCC5)ccc34)cc2)no1 [QUIZARTINIB],27% and 34%,5%,83% and 80%,10% and 6%,0%,40% and 58%,72% and 65%,89% and 93%,11% and 14%,35% and 26%
O=c1nc2[nH]c3ccccc3nc-2c(=O)[nH]1 [ALLOXAZINE],27% and 44%,8% and 4%,77% and 79%,8% and 7%,0%,44% and 66%,72% and 55%,91% and 92%,13% and 15%,33% and 25%
CC(C)(c1ccc(O)cc1)c1ccc(O)cc1 [BISPHENOL A],8.05% and 13.14%,5.16% and 3.01%,–,0% and 0.6%,0% and 4.17%,34.18% and 33.33%,91.95% and 86.86%,100% and 99.4%,36.61% and 82.53%,–
Cc1cc(C(C#N)c2ccc(Cl)cc2)c(Cl)cc1NC(=O)c1cc(I)cc(I)c1O (configuration not stated) [CLOSANTEL],6.57% and 5.41%,3.34% and 0.56%,–,0%,1.66% and 0%,–,93.43% and 94.59%,100%,41.64% and 82.22%,–

# Same assay, conditions: human, 12 h, 1 µM, compound concentration 1 uM
row,Compound,Total Cell Count
1,CC(C)(C)c1cc(NC(=O)Nc2ccc(-c3cn4c(n3)sc3cc(OCCN5CCOCC5)ccc34)cc2)no1 [QUIZARTINIB],377 and 345
2,O=c1nc2[nH]c3ccccc3nc-2c(=O)[nH]1 [ALLOXAZINE],377 and 345
3,CC(C)(c1ccc(O)cc1)c1ccc(O)cc1 [BISPHENOL A],407 and 167
4,Cc1cc(C(C#N)c2ccc(Cl)cc2)c(Cl)cc1NC(=O)c1cc(I)cc(I)c1O (configuration not stated) [CLOSANTEL],329 and 180

# Same assay, conditions: human, 12 h, 10 µM, compound concentration 10 uM
Compound,Population Apoptotic (%),Population Fragmented Nuclei (%),Population Healthy Nuclei (%),Population Hoechst High Intensity Objects (%),Population Membrane Permeable-Phenotype (%),Population Mitochondria Different-Phenotype (%),Population Mitotic Cells (%),Population Normal (%),Population Pyknosed Nuclei (%),Population Tubulin-Different-Phenotype (%)
CC(C)(C)c1cc(NC(=O)Nc2ccc(-c3cn4c(n3)sc3cc(OCCN5CCOCC5)ccc34)cc2)no1 [QUIZARTINIB],53% and 73%,7%,71%,23% and 12%,0,78% and 81%,46% and 26%,76% and 87%,21%,68% and 63%
O=c1nc2[nH]c3ccccc3nc-2c(=O)[nH]1 [ALLOXAZINE],40% and 60%,10% and 8%,71% and 70%,5% and 15%,0,53% and 67%,59% and 40%,94% and 84%,18% and 20%,31% and 20%
CC(C)(c1ccc(O)cc1)c1ccc(O)cc1 [BISPHENOL A],10.57% and 14.78%,4.23% and 2.74%,–,1.19% and 0.68%,0,37.63% and 18.52%,89.43% and 85.22%,98.81% and 99.32%,37.16% and 78.77%,–
Cc1cc(C(C#N)c2ccc(Cl)cc2)c(Cl)cc1NC(=O)c1cc(I)cc(I)c1O (configuration not stated) [CLOSANTEL],9.49% and 11.94%,1.44% and 2.52%,–,0.29% and 0%,0,–,90.51% and 88.06%,99.71% and 100%,39.37% and 84.28%,–

# Same assay, conditions: human, 12 h, 10 µM, compound concentration 10 uM
row,Compound,Total Cell Count
1,CC(C)(C)c1cc(NC(=O)Nc2ccc(-c3cn4c(n3)sc3cc(OCCN5CCOCC5)ccc34)cc2)no1 [QUIZARTINIB],324 and 293
2,O=c1nc2[nH]c3ccccc3nc-2c(=O)[nH]1 [ALLOXAZINE],362 and 323
3,CC(C)(c1ccc(O)cc1)c1ccc(O)cc1 [BISPHENOL A],335 and 147
4,Cc1cc(C(C#N)c2ccc(Cl)cc2)c(Cl)cc1NC(=O)c1cc(I)cc(I)c1O (configuration not stated) [CLOSANTEL],349 and 159

# Same assay, conditions: human, 24 h, 1 µM, compound concentration 1 uM
Compound,Population Apoptotic (%),Population Fragmented Nuclei (%),Population Healthy Nuclei (%),Population Hoechst High Intensity Objects (%),Population Membrane Permeable-Phenotype (%),Population Mitochondria Different-Phenotype (%),Population Mitotic Cells (%),Population Normal (%),Population Pyknosed Nuclei (%),Population Tubulin-Different-Phenotype (%)
CC(C)(C)c1cc(NC(=O)Nc2ccc(-c3cn4c(n3)sc3cc(OCCN5CCOCC5)ccc34)cc2)no1 [QUIZARTINIB],41% and 38%,7% and 5%,84%,6% and 4%,0%,26% and 40%,58% and 61%,93% and 95%,7% and 10%,21% and 17%
O=c1nc2[nH]c3ccccc3nc-2c(=O)[nH]1 [ALLOXAZINE],22% and 33%,10% and 7%,76% and 83%,4% and 7%,0%,24% and 41%,77% and 66%,95% and 92%,12% and 8%,19% and 12%
CC(C)(c1ccc(O)cc1)c1ccc(O)cc1 [BISPHENOL A],12.93% and 13.39%,1.95% and 0.56%,77.52% and 28.89%,0.18% and 0%,1.6% and 1.92%,13.7% and 15.38%,87.07% and 86.61%,99.82% and 100%,–,9.82% and 13.46%
Cc1cc(C(C#N)c2ccc(Cl)cc2)c(Cl)cc1NC(=O)c1cc(I)cc(I)c1O (configuration not stated) [CLOSANTEL],9.09% and 12.78%,2.28% and 0.53%,72.62% and 29.1%,0.19% and 0%,1.05% and 0%,12.3% and 16.36%,90.91% and 87.22%,99.81% and 100%,25.1% and 70.37%,11.78% and 10.91%

# Same assay, conditions: human, 24 h, 1 µM, compound concentration 1 uM
row,Compound,Total Cell Count
1,CC(C)(C)c1cc(NC(=O)Nc2ccc(-c3cn4c(n3)sc3cc(OCCN5CCOCC5)ccc34)cc2)no1 [QUIZARTINIB],491 and 440
2,O=c1nc2[nH]c3ccccc3nc-2c(=O)[nH]1 [ALLOXAZINE],504 and 391
3,Cc1cc(C(C#N)c2ccc(Cl)cc2)c(Cl)cc1NC(=O)c1cc(I)cc(I)c1O (configuration not stated) [CLOSANTEL],527 and 189

# Same assay, conditions: human, 24 h, 10 µM, compound concentration 10 uM
Compound,Population Apoptotic (%),Population Fragmented Nuclei (%),Population Healthy Nuclei (%),Population Hoechst High Intensity Objects (%),Population Membrane Permeable-Phenotype (%),Population Mitochondria Different-Phenotype (%),Population Mitotic Cells (%),Population Normal (%),Population Pyknosed Nuclei (%),Population Tubulin-Different-Phenotype (%)
CC(C)(C)c1cc(NC(=O)Nc2ccc(-c3cn4c(n3)sc3cc(OCCN5CCOCC5)ccc34)cc2)no1 [QUIZARTINIB],62% and 69%,8% and 9%,79% and 78%,16% and 9%,0%,63% and 75%,37% and 30%,83% and 90%,12% and 11%,57% and 50%
O=c1nc2[nH]c3ccccc3nc-2c(=O)[nH]1 [ALLOXAZINE],27% and 50%,9%,77% and 72%,6% and 15%,0%,34% and 48%,72% and 50%,93% and 84%,12% and 17%,21% and 16%
CC(C)(c1ccc(O)cc1)c1ccc(O)cc1 [BISPHENOL A],12.5% and 15.52%,2.67% and 1.71%,74.28% and 32%,0%,1.11% and 0%,19.11% and 16.07%,87.5% and 84.48%,100%,23.05% and 66.29%,–
Cc1cc(C(C#N)c2ccc(Cl)cc2)c(Cl)cc1NC(=O)c1cc(I)cc(I)c1O (configuration not stated) [CLOSANTEL],21.1% and 18.35%,2.28% and 2.25%,75.1% and 36.52%,0.21% and 2.73%,0.83% and 1.54%,12.15% and 7.69%,78.9% and 81.65%,99.79% and 97.27%,22.61% and 61.24%,3.04% and 9.23%

# Same assay, conditions: human, 24 h, 10 µM, compound concentration 10 uM
row,Compound,Total Cell Count
1,CC(C)(C)c1cc(NC(=O)Nc2ccc(-c3cn4c(n3)sc3cc(OCCN5CCOCC5)ccc34)cc2)no1 [QUIZARTINIB],413 and 321
2,O=c1nc2[nH]c3ccccc3nc-2c(=O)[nH]1 [ALLOXAZINE],491 and 371
3,CC(C)(c1ccc(O)cc1)c1ccc(O)cc1 [BISPHENOL A],486 and 175
4,Cc1cc(C(C#N)c2ccc(Cl)cc2)c(Cl)cc1NC(=O)c1cc(I)cc(I)c1O (configuration not stated) [CLOSANTEL],483 and 183

# Same assay, conditions: human, 48 h, 1 µM, compound concentration 1 uM
Compound,Population Apoptotic (%),Population Fragmented Nuclei (%),Population Healthy Nuclei (%),Population Hoechst High Intensity Objects (%),Population Membrane Permeable-Phenotype (%),Population Mitochondria Different-Phenotype (%),Population Mitotic Cells (%),Population Normal (%),Population Pyknosed Nuclei (%),Population Tubulin-Different-Phenotype (%)
CC(C)(C)c1cc(NC(=O)Nc2ccc(-c3cn4c(n3)sc3cc(OCCN5CCOCC5)ccc34)cc2)no1 [QUIZARTINIB],21%,12% and 10%,80% and 82%,3% and 2%,2% and 0%,11% and 24%,78%,96% and 97%,6%,15% and 18%
O=c1nc2[nH]c3ccccc3nc-2c(=O)[nH]1 [ALLOXAZINE],32% and 27%,14% and 11%,77% and 82%,3% and 4%,1% and 0%,18% and 26%,67% and 72%,96% and 95%,8% and 6%,13% and 12%
CC(C)(c1ccc(O)cc1)c1ccc(O)cc1 [BISPHENOL A],8.33% and 18.95%,3.14% and 0%,87.89% and 52.74%,0.07% and 0.99%,5.87% and 1.89%,–,91.67% and 81.05%,99.93% and 99.01%,–,–
Cc1cc(C(C#N)c2ccc(Cl)cc2)c(Cl)cc1NC(=O)c1cc(I)cc(I)c1O (configuration not stated) [CLOSANTEL],9.63% and 18.42%,3.24% and 1.21%,87.05% and 68.15%,0% and 0.8%,4.96% and 1.78%,11.57% and 23.67%,90.37% and 81.58%,100% and 99.2%,–,–

# Same assay, conditions: human, 48 h, 1 µM, compound concentration 1 uM
row,Compound,Total Cell Count
1,CC(C)(C)c1cc(NC(=O)Nc2ccc(-c3cn4c(n3)sc3cc(OCCN5CCOCC5)ccc34)cc2)no1 [QUIZARTINIB],851 and 566
2,O=c1nc2[nH]c3ccccc3nc-2c(=O)[nH]1 [ALLOXAZINE],773 and 636

# Same assay, conditions: human, 48 h, 10 µM, compound concentration 10 uM
Compound,Population Apoptotic (%),Population Fragmented Nuclei (%),Population Healthy Nuclei (%),Population Hoechst High Intensity Objects (%),Population Membrane Permeable-Phenotype (%),Population Mitochondria Different-Phenotype (%),Population Mitotic Cells (%),Population Normal (%),Population Pyknosed Nuclei (%),Population Tubulin-Different-Phenotype (%)
CC(C)(C)c1cc(NC(=O)Nc2ccc(-c3cn4c(n3)sc3cc(OCCN5CCOCC5)ccc34)cc2)no1 [QUIZARTINIB],57% and 58%,9% and 11%,77% and 73%,9% and 12%,1% and 0%,40% and 59%,42% and 41%,90% and 87%,12% and 14%,35% and 37%
O=c1nc2[nH]c3ccccc3nc-2c(=O)[nH]1 [ALLOXAZINE],29% and 48%,15% and 14%,76% and 78%,3% and 4%,0%,17% and 28%,70% and 51%,96% and 95%,7% and 6%,11% and 14%
CC(C)(c1ccc(O)cc1)c1ccc(O)cc1 [BISPHENOL A],–,3.13% and 2.41%,86.33% and 68.67%,0% and 2.35%,4.42% and 1.75%,9.82% and 14.62%,95.65% and 84.72%,100% and 97.65%,10.54% and 28.92%,–
Cc1cc(C(C#N)c2ccc(Cl)cc2)c(Cl)cc1NC(=O)c1cc(I)cc(I)c1O (configuration not stated) [CLOSANTEL],–,2.8% and 1.44%,87.9% and 66.19%,0.07% and 0%,1.34% and 0.54%,8.23% and 21.74%,96.03% and 80%,99.93% and 100%,–,–

# Same assay, conditions: human, 48 h, 10 µM, compound concentration 10 uM
row,Compound,Total Cell Count
1,CC(C)(C)c1cc(NC(=O)Nc2ccc(-c3cn4c(n3)sc3cc(OCCN5CCOCC5)ccc34)cc2)no1 [QUIZARTINIB],583 and 392
2,O=c1nc2[nH]c3ccccc3nc-2c(=O)[nH]1 [ALLOXAZINE],700 and 531
